Test results: ChEMBL document CHEMBL1143700, “Antiangiogenic versus cytotoxic activity in analogues of aeroplysinin-1” (Bioorg Med Chem, 2007)
Converted amounts (≈) assume the structure as drawn.

What was measured:
[1] = Cytotoxicity against BAEC after 2 days by MTT assay; type: cell-based, Bos taurus
Outline: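 BAE cells (primary bovine aortic endothelium, collagenase-isolated; grown in DMEM/20% FBS), 8·10³ per well, exposed to serial dilutions for 2 days at 37 °C, 5% CO₂. MTT (5 mg/mL in PBS) then added for a further 2 h at 37 °C. Formazan dissolved in DMSO and read spectrophotometrically. IC50 = concentration inhibiting growth by 50%; ">" means not reached at the top concentration tested.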

[2] = Effect on tube formation of BAEC assessed as sprouting inhibition after 48 hrs; type: functional, Bos taurus
Outline: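 BAE cells coated onto Cytodex 3 microcarrier beads over 48 h at 37 °C, 5% CO₂. Beads (250/mL) seeded onto Matrigel in wells containing compound; medium added after 30 min. After 48 h, sprout extent and length scored by microscopy against untreated wells. MIC = lowest concentration with no tube formation; ">" means not reached at the top concentration tested.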

[3] = Ratio of MIC for BAEC sprouting to IC50 for BAEC; type: functional, Bos taurus
[4] = Bos taurus, 48 h, read-out: MIC

SMILES | MIC [2] | MIC [2, 4] | IC50 ([1]; baec) | IC50 ([1]; Bos taurus, BAEC, 48 h) | Ratio [3]
COc1c(Br)cc(/C=C2\N=C(c3ccccc3)OC2=O)c(OCc2cc(N(C)C)ccc2Br)c1Br [listing 1 of 2 here] | >30 µM |  | > 15 µM |  | 
COc1c(Br)cc(/C=C2\N=C(c3ccccc3)OC2=O)c(OCc2cc(N(C)C)ccc2Br)c1Br [listing 2 of 2 here] |  | > 28 µM | 71 µM |  | 
COc1c(Br)cc(/C=C2\N=C(c3ccccc3)OC2=O)c(OCc2ccccc2)c1Br |  | 1 µM (≈ 0.543 µg/mL) |  | 921 µM | 921
COc1ccc(C=O)c(O)c1 |  | > 33 µM |  | > 33 µM | 
COc1c(Br)cc(/C=C2\N=C(c3ccccc3)OC2=O)c(O)c1Br |  | > 22 µM |  | > 22 µM | 
COc1c(Br)cc(C=O)c(OCc2cc(N(C)C)ccc2Br)c1Br |  | > 38 µM |  | > 19 µM | 
COC(=O)COc1c(C=O)cc(Br)c(OC)c1Br |  | 52 µM (≈ 19.9 µg/mL) |  | 151 µM | 3
COC(=O)COc1c(CO)cc(Br)c(OC)c1Br |  | > 26 µM |  | > 26 µM | 
COc1c(Br)cc(CO)c(OCc2ccccc2)c1Br |  | > 12 µM |  | > 12 µM | 
COc1c(Br)cc(C=O)c(OCc2ccccc2)c1Br |  | > 12.5 µM |  | > 12.5 µM | 
COC(=O)CCc1cc(Br)c(OC)c(Br)c1O |  | > 27 µM |  | 136 µM | 
COc1c(Br)cc(/C=C2\N=C(c3ccccc3)OC2=O)c(OC(=O)c2ccccc2)c1Br |  | 27 µM (≈ 15 µg/mL) |  | > 18 µM | 
COc1c(Br)cc(/C=C2\N=C(c3ccccc3)OC2=O)c(OC(=O)c2ccc(N(C)C)cc2)c1Br |  | > 17 µM |  | 83 µM | 
COC(=O)/C(=C/c1cc(Br)c(OC)c(Br)c1OCc1ccccc1)NC(=O)c1ccccc1 |  | > 35 µM |  | > 17 µM | 
COc1c(Br)cc(C=O)c(OC(=O)c2ccc(N(C)C)cc2)c1Br |  | > 44 µM |  | > 22 µM | 
COc1c(Br)cc(CO)c(OCCO)c1Br |  | 28 µM (≈ 9.97 µg/mL) |  | > 28 µM | 

Continued, in another order:

MIC [2] | MIC [2, 4] | SMILES | IC50 ([1]; baec) | IC50 ([1]; Bos taurus, BAEC, 48 h) | Ratio [3]
 | > 28 µM | COc1c(Br)cc2c(c1Br)OCC(O)OC2 (centres undefined) |  | > 28 µM | 
 | > 16 µM | COc1c(Br)cc(C=O)c(O)c1Br |  | 806 µM | 
 | 3 µM (≈ 0.693 µg/mL) | COC1=C(Br)C(=O)[C@]2(C=C1)CO2 |  | 11 µM | 4
 | 71 µM (≈ 20 µg/mL) | OCc1cc(Br)cc(Br)c1O |  | > 35 µM | 
 | 3 µM (≈ 0.93 µg/mL) | COC1=C(Br)C(=O)[C@]2(C=C1Br)CO2 |  | 161 µM | 54
 | 2 µM (≈ 0.678 µg/mL) | COC1=C(Br)[C@H](O)[C@](O)(CC#N)C=C1Br (single isomer, unassigned) |  | 29 µM | 14
 | > 22 µM | COC1=CC(=O)[C@]2(C=C1Br)CO2 |  | > 22 µM | 
 | 71 µM (≈ 19.9 µg/mL) | O=Cc1cc(Br)cc(Br)c1O |  | 36 µM | 0.5
 | 15 µM (≈ 5.1 µg/mL) | COC1=C(Br)C(=O)[C@@]2(CO2)C(OC)=C1Br |  | > 15 µM | 
 | 2 µM (≈ 0.56 µg/mL) | O=C1C(Br)=CC(Br)=C[C@]12CO2 |  | 12 µM | 6
 | > 14 µM | COC(=O)/C=C/c1cc(Br)c(OC)c(Br)c1O |  | > 14 µM | 
 | 2 µM (≈ 1.12 µg/mL) | O=C1C2(Br)C=C(Br)C([C@H]3[C@]2(Br)C=C(Br)C(=O)[C@]32CO2)[C@@]12CO2 (some centres undefined) |  | 4 µM | 2
 | 33 µM (≈ 5.02 µg/mL) | COC1=CC(=O)[C@]2(C=C1)CO2 |  | 33 µM | 1
 | > 16 µM | COc1c(Br)cc(CO)c(O)c1Br |  | > 16 µM | 
 | 25 µM (≈ 5.03 µg/mL) | O=C1C=CC(Br)=C[C@]12CO2 |  | > 25 µM | 
 | 33 µM (≈ 11.6 µg/mL) | COc1c(Br)cc(C=O)c(OC(C)=O)c1Br |  | 23 µM | 0.7
